MrgX1 antag = antagonists of human MrgX1 receptor; actives 1.3% (n = 310,000); MRGX1-HEK293 calcium flux, Fluo-4, BAM8-22 antagonism; hits give low values; AID 588676; B-score at 10 µM;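 active = calcium-response B-score plate-corrected more than 3 library SD below zero, starting fluorescence within 5 deviations, no agonist response on first addition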;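 note: peak minus trough fluorescence over baseline after final BAM8-22 challenge near maximal dose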
Target sequence (Q96LB2 whole entry, looked up): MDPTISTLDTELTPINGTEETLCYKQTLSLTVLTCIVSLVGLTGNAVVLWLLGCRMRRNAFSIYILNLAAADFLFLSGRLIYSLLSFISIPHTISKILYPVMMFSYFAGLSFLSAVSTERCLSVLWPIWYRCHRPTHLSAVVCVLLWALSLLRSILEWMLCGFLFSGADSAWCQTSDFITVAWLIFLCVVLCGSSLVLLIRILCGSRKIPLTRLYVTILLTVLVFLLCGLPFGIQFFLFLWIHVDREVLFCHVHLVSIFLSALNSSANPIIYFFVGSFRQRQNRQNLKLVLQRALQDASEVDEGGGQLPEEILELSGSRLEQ
RGS4 block = inhibitors of human RGS4 | AID 463165 | B-score at 10 µM | HEK293 M3R/RGS4 inducible, Fluo-4 calcium flux; hits give high values; triggered by carbachol at its EC20 | actives 0.45% (n = 310,000) | P49798;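 active = B-score, a plate-corrected calcium signal, over three deviations above library mean, with baseline fluorescence within five deviations of library mean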;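 note: RGS4 expression induced by doxycycline in cells with stable M3 receptor; B-score is computed from the integrated fluorescence ratio over baseline after carbachol; higher B-score means a larger calcium signal and so more RGS4 inhibition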
Target sequence (P49798 whole entry, looked up): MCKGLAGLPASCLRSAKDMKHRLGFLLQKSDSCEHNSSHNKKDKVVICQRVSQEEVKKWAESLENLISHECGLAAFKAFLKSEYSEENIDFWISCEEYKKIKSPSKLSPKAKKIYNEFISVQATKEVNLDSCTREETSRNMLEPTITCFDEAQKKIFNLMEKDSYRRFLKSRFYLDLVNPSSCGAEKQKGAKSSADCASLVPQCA
RGS4 pot = potentiators or activators of RGS4. HEK293 M3R/inducible RGS4, carbachol calcium flux Fluo4; hits give low values. B-score at 10 µM. actives 0.92% (n = 310,000). AID 463111;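 active = B-score of the integrated calcium signal more than 4 SD below the library mean, with starting fluorescence not abnormally high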;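 note: negative B-score means reduced calcium response which marks RGS4 activation or potentiation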
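test system = HEK293 cells with stable M3R and inducible RGS4 | schedule = recording 10 s baseline at 1 Hz, 100 s post-agonist | technique = Fluo4-AM (2 µM) calcium-flux fluorescence, kinetic read | measure = Agonist-evoked peak-minus-minimum fluorescence over baseline, integrated ratio, B score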
MrgX1 allo act = allosterically activates human MrgX1 receptor signaling. MrgX1-HEK293, Fluo-4 calcium flux, FDSS; hits give high values. B-score at 10 µM. actives 0.63% (n = 310,000);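 active = plate-corrected calcium response at least 3 library SD above typical, normal starting fluorescence, not activating the receptor alone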;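 note: compound read alongside a low EC10 to EC30 dose of BAM8-22 agonist; peak minus trough fluorescence over baseline measured at the second addition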
MrgX1 ag = agonists of human MrgX1 receptor. Q96LB2. MrgX1-HEK293 cells, Fluo-4 calcium fluorescence, agonist mode; hits give high values. B-score at 10 µM. actives 0.44% (n = 310,000). AID 588627;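 active = calcium response B-score plate-corrected fluorescence ratio at least 3 library SD, with starting fluorescence B-score inside 5 SD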
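Test system: Stable human MrgX1 HEK293 cell line | Schedule: Overnight plating before 1 h dye loading | Read-out basis: Baseline-normalised fluorescence change ratio, B-scored | Detection: Kinetic calcium dye fluorescence, Fluo-4 NW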
MrgX1 antag conf = confirmation of human MrgX1 receptor antagonists. AID 602420. remaining BAM8-22 calcium response % of control (hits give low values), % at 10 µM. MrgX1-HEK293, BAM8-22 calcium flux, Fluo-4; hits give low values. shares compounds with MrgX1 antag. actives 19% (n = 2,300);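 active = remaining agonist calcium response no higher than 100% minus 3 SD of agonist-only control wells, with starting fluorescence near control levels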;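 note: agonist BAM8-22 given at a near maximal EC90 to ECmax level; peak minus minimum fluorescence divided by baseline after agonist addition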
HEK293 Ca flux = MrgX1 antagonist counter-screen hit in parental HEK293 cells; shares compounds with MrgX1 antag; AID 624111; fluorescence ratio F(max-min)/F0 at 10 µM; actives 2% (n = 4,000); Fluo-4 calcium fluorescence, FDSS;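 active = duplicate-averaged calcium fluorescence ratio at least three times the standard deviation of buffer wells, a nonspecific response in parental cells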
HEK293 Ca counter = activity in parental HEK293 cells without MrgX1; shares compounds with MrgX1 antag; parental HEK293 calcium flux, Fluo-4 fluorescence ratio; hits give high values; actives 0.4% (n = 4,000); AID 624114; fluorescence ratio F(max-min)/F0 at 10 µM;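 active = calcium fluorescence ratio, averaged over duplicates, at least 3 SD of the buffer-well ratio, meaning a nonspecific response in receptor-free cells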;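 note: untransfected parental HEK293 lacking MrgX1 used as counterscreen for MrgX1 allosteric activators; fluorescence change taken during the second addition on a kinetic imager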
HEK293 Ca cntr2 = counter-screen for MrgX1 activators: effect in parental HEK293 cells. shares compounds with MrgX1 antag. Fluo-4 calcium fluorescence (FDSS); hits give high values. fluorescence ratio F(max-min)/F0 at 10 µM. actives 8.7% (n = 4,000). AID 624115;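 active = calcium fluorescence ratio at least three times the spread of buffer wells, meaning a non-specific response in parental cells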
A number is an active result; i = inactive; nt = no result shown; ! = not active in a repeat. Rows were chosen to be rich in hits. Some 3.5% of all compounds tested hit in one or more screens of this group.

SMILES	MrgX1 antag	RGS4 block	RGS4 pot	MrgX1 allo act	MrgX1 ag	MrgX1 antag conf	HEK293 Ca flux	HEK293 Ca counter	HEK293 Ca cntr2
COc1ccc(NC(=O)c2cccc(S(=O)(=O)N3CCCCCC3)c2)cc1	i	i	i	i	i	nt	nt	nt	nt
CCOC(=O)C1=C(C)NC(=S)N(C=O)C1c1ccccc1 (stereo not drawn)	i	i	i	i	i	nt	nt	nt	nt
Cc1nnc(NC(=O)CSc2ccc(-c3cccnc3)nn2)s1	-5.64	i	i	i	i	i	i	i	i
CN(C)c1ccc(/C=C/C(=O)c2cccnc2)cc1	i	i	i	i	i	nt	nt	nt	nt
CC(=O)c1ccc(NC(=O)Nc2ccncc2)cc1	-6.8	i	i	i	i	82%	i	i	i
Cc1ccc2[nH]c(=O)c(CN(CCN3CCOCC3)C(=O)Nc3ccc(F)cc3)cc2c1	-5.2	i	i	i	i	i	i	i	i
Cc1ccc(NC(=O)COC(=O)C2CCC2)cc1S(=O)(=O)N1CCCCC1	-5.4	i	i	i	i	84%	i	i	i
O=C(O)c1c2c(nc3ccccc13)/C(=C/c1ccccc1[N+](=O)[O-])CCC2	i	i	i	i	i	nt	nt	nt	nt
COc1cccc(Nc2nc(NCC3CCCO3)c3ccccc3n2)c1 (stereo not drawn)	-6.1	i	i	i	i	20.4%	i	i	i
CCn1c(=O)n(CC)c2cc(S(=O)(=O)N3CCC(c4ccccc4)CC3)ccc21	-7.1	i	i	i	i	i	i	i	i
OCCNc1nc(Nc2ccccc2O)nc(N2CCCC2)n1	i	i	i	i	i	nt	nt	nt	nt
COC(=O)c1ccccc1N(C)S(C)(=O)=O	i	i	i	i	i	nt	nt	nt	nt
O=C(O)c1ccc(-n2c(=O)c3ccccc3c3ccccc3c2=O)cc1	-6.3	i	i	i	i	i	i	i	i
CCn1cc(C2C(C(=O)Nc3ccc(Br)cn3)=C(C)NC3=C2C(=O)CCC3)c(C)n1 (stereo not drawn)	i	i	i	i	i	nt	nt	nt	nt
CC(=O)c1ccc(NC(=S)NC(C)c2ccc(Cl)cc2Cl)cc1 (stereo not drawn)	-10	i	i	i	i	i	i	i	i
Cc1ccc(/C=C/C(=O)c2ccccc2O)cc1	i	i	i	i	i	nt	nt	nt	nt
Cc1nnc(NC(=O)c2ccc(S(=O)(=O)N3CCCCCC3)cc2)o1	-12	i	i	i	i	i	i	i	i
Cc1cc(C)c(C(N)=O)c(NC(=O)Nc2ccccc2Cl)n1	-4.6	i	i	i	i	i	i	i	i
O=C(CCC(=O)Nc1cccnc1)Nc1cccnc1	-4.8	i	i	i	i	i	i	i	i
COc1ccc(Cn2c(C)ccc2C)cc1	-6.3	i	i	i	i	i	i	i	i
O=C(Nc1ccc(S(=O)(=O)N2CCc3ccccc32)cc1)c1ccco1	-4.8	i	i	i	i	i	i	i	i
FC(F)C(F)(F)c1cc(-c2ccc(Cl)cc2)n[nH]1	-6.7	i	i	i	i	i	i	i	i
CN(C)c1ccc(N=Nc2ccccc2C(=O)OCC(=O)N(C)c2ccccc2)cc1	i	i	i	i	i	nt	nt	nt	nt
Cc1ccc2nc(NC(=O)C3CC3C)sc2c1 (stereo not drawn)	i	i	i	i	i	nt	nt	nt	nt
COc1ccc(Cc2nnc(NS(C)(=O)=O)s2)cc1	-6.4	i	i	i	i	i	i	i	i
SMILES	MrgX1 antag	RGS4 block	RGS4 pot	MrgX1 allo act	MrgX1 ag	MrgX1 antag conf	HEK293 Ca flux	HEK293 Ca counter	HEK293 Ca cntr2
COCC(C)n1c(SCC(=O)NCCC2=CCCCC2)nc2ccccc2c1=O (stereo not drawn)	-6.6	i	i	i	i	i	i	i	i
CNS(=O)(=O)c1cccc(C(=O)NCC(c2ccco2)N(C)C)c1 (stereo not drawn)	i	i	i	i	i	nt	nt	nt	nt
CC1(C)CC(=O)C2=C(C1)N(c1ccc(F)cc1)C(=O)CC2c1ccsc1 (stereo not drawn)	-5.1	i	i	i	i	i	i	i	i
COc1ccc(CCN(C)Cc2ccc(C(=O)Nc3ccccc3)cc2)cc1OC	i	i	i	i	i	nt	nt	nt	nt
Cc1nnc(Oc2ccccc2F)c2ccccc12	-6	i	i	i	i	85%	i	i	i
COCCNC(=S)N(CCN(C)C)Cc1cc2cc3c(cc2[nH]c1=O)OCO3	i	i	i	i	i	nt	nt	nt	nt
ON=C1c2cc(OCCN3CCCCC3)ccc2-c2ccc(OCCN3CCCCC3)cc21	i	i	i	i	i	nt	nt	nt	nt
CNc1c(C(=O)O)ccc2c1C(=O)c1ccccc1C2=O	-8.6	i	i	i	i	i	i	i	i
O=c1[nH]c(C(F)(F)F)nc2c1nnn2Cc1ccccc1F	-5.2	i	i	i	i	i	i	i	i
Cc1cccc(NC(=O)C2CCN(S(=O)(=O)c3c(C)nn(C)c3C)CC2)n1	i	i	i	i	i	nt	nt	nt	nt
COc1ccc(F)cc1S(=O)(=O)Nc1cc2c3c(c1)CCN3C(=O)CC2	i	i	i	i	i	nt	nt	nt	nt
CC(=O)Nc1ccccc1Nc1nc(NCCO)nc(N2CCCC2)n1	-8.3	i	i	i	i	i	i	i	i
N/C(=N\OC(=O)c1ccc(Cl)cc1)c1[nH]ncc1Br	i	i	i	i	i	nt	nt	nt	nt
COc1ccccc1N1N=C(c2ccc([N+](=O)[O-])cc2)CC1c1ccccc1 (stereo not drawn)	-15.4	i	i	i	i	i	0.692	i	i
O=C(CN1CCCC1)Nc1ccc(-c2nc3cc(NC(=O)CN4CCCC4)ccc3o2)cc1	i	i	i	i	i	nt	nt	nt	nt
Cc1ccccc1N(CC(=O)N1CCN(c2ccccc2)CC1)S(C)(=O)=O	-7.71	i	i	i	i	i	i	i	i
O=C(NCc1ccccc1)C12CC3CC(CC(C3)C1)C2	i	i	i	i	i	nt	nt	nt	nt
Cn1c(=O)n(CCC(=O)O)c2ccccc21	i	i	i	i	i	nt	nt	nt	nt
Cc1ccc(S(=O)(=O)N2CCN(C(=O)c3ccnn3C)CC2)cc1C	-5.7	i	i	i	i	i	i	i	i
CCCC(=O)Nc1nc(-c2ccc(OC)cc2)cs1	i	i	i	i	i	nt	nt	nt	nt

Screening data: PubChem, Johns Hopkins Ion Channel Center
